Hits are enriched below; roughly 4.6% of the tested compounds scored in any of these assays.
TAAR1 ag: human TAAR1 agonism. AID 624467. activation, % at 3 µM. 360,000 tested, 0.99% active. CHO RD-HGA16 TAAR1, Fluo-8 calcium fluorescence; vehicle wells 0%, saturating PEA agonist 100%;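 active = activation above the mean activation of all test compounds in the run plus 3 SD, cut at about 38% in these data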
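Test system: RD-HGA16 (CHO) cells co-expressing Gα16 and hTAAR1 / Benchmarks: DMSO vehicle as 0%, PEA at EC100 as 100% / Repeats: no replicates (n 1) / Measure: % activation from peak over basal fluorescence ratio, DMSO-to-PEA scaled / Timing: 17-24 h plating, Fluo-8 75 min 37 °C, 30 min RT / Technique: kinetic Fluo-8 calcium fluorescence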
OX1R antag-1: OX1R (human) antagonism. 330,000 tested, 1.8% active. OX1R-expressing cells, FRET antagonist read-out. O43613. inhibition, % at 6.6 µM; in the data active = inhibition mostly above about 38%, no sharp cut-off; inactive = mostly below about 40%;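 note: 0% = agonist challenge alone and 100% = reference antagonist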
Target sequence (O43613 whole entry, looked up): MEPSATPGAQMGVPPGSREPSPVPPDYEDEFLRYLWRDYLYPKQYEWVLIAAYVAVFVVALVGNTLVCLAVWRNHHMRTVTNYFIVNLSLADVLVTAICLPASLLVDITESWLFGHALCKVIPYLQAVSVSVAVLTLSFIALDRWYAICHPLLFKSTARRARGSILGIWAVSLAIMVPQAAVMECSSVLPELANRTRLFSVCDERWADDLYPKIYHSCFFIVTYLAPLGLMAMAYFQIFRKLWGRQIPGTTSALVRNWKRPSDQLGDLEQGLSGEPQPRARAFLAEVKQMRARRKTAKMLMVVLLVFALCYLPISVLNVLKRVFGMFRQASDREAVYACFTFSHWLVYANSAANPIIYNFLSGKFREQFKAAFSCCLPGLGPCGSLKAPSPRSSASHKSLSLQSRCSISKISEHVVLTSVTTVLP
GPR7 antag: human neuropeptides B/W receptor 1 antagonism. P48145. GPR7-expressing cells, fluorescence antagonist assay. inhibition, % at 4.4 µM. 290,000 tested, 1.1% active; in the data active = inhibition above about 16%, passing the limit was not always enough;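 note: cells stimulated with the agonist NPW; 0% = agonist with vehicle and 100% = vehicle without agonist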
Target sequence (P48145 whole entry, looked up): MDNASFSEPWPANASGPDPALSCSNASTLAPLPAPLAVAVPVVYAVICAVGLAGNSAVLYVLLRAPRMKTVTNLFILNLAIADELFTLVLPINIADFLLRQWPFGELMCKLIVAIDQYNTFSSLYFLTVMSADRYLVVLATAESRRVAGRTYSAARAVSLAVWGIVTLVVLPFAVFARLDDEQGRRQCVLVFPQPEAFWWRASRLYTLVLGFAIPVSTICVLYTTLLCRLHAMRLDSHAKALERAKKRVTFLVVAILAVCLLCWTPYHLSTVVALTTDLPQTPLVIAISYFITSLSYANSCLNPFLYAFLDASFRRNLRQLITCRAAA
TAAR1 antag: human TAAR1 antagonism; 360,000 tested, 1.5% active; inhibition, % at 3 µM; AID 624466; Q96RJ0; CHO RD-HGA16 TAAR1, Fluo-8 calcium fluorescence, antagonist;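 active = inhibition above a per-plate cutoff, the mean inhibition of test compounds on that plate plus 3 SD, cut at about 49% in these data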;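 note: 0% = DMSO plus EC80 beta-PEA response and 100% = DMSO alone without agonist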
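Assay system: RD-HGA16 CHO cells with stable hTAAR1 and Gα16 / Reagent: EC80 β-phenethylamine stimulus / Doses: 3 µM, single point / Timing: dye loading 75 min at 37 °C, then 30 min room temperature / Measured by: Fluo-8 intracellular calcium dye fluorescence, real-time kinetic reads / Controls: vehicle wells and EC80 agonist wells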
OX1R antag-2: blocks the human orexin 1 receptor; CHO/OX1R cells, Fluo-8 calcium fluorescence, orexin A; inhibition, % at 5 µM; 330,000 tested, 0.43% active;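 active = inhibition above its plate's threshold, mean inhibition of all tested compounds on the plate plus 3 SD, cut at about 37% in these data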;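 note: 0% = orexin A challenge wells and 100% = SB-334867-A antagonist wells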
CHO parental Ca: counter-screen for OX1R antagonists: effect in parental CHO cells. 330,000 tested, 0.63% active. inhibition, % at 5.6 µM. AID 463079. parental CHO-K1, ATP-induced calcium, Fluo-8 fluorescence;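 active = inhibition above that plate's mean sample inhibition plus 3 SD, cut at about 26% in these data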;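 note: 0% = ATP-challenged DMSO wells and 100% = DMSO wells without ATP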
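Test system: untransfected parental CHO cell line. Compound: one dose, 5.6 µM nominal. Detection: intracellular calcium via Fluo-8 no-wash fluorescent dye. Measure: % inhibition. Benchmarks: ATP-challenged DMSO wells low, unchallenged DMSO wells high.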
* = called active by the depositor; · = no result shown.

SMILES	TAAR1 ag	OX1R antag-1	GPR7 antag	TAAR1 antag	OX1R antag-2	CHO parental Ca
CCNS(=O)(=O)c1ccc(S(=O)(=O)N(Cc2ccccn2)C2CCCCC2)cc1	19.0	17.8	-9.7	-7.8	-10.7	-21.9
COc1ccc2c(c1)[C@@H](NC(=O)c1ccncc1)[C@H](C)[C@H]2c1ccccc1	-1.5	·	·	-31.0	·	·
NCCn1c(-c2ccccc2)cc(C(=O)O)c1-c1ccccc1F	10.4	16.9	3.3	-3.1	1.7	-9.9
CCCCCCCCC#Cc1nc(C)ccc1OC	6.3	9.8	·	5.5	41.9	47.9*
S=C1NCCN1c1ccc(Cl)cc1	2.1	·	·	-9.5	·	·
CN(NS(=O)(=O)c1ccc(Cl)cc1)c1nc(C(F)(F)F)nc2ccccc12	5.2	55.3*	-1.6	-14.8	-20.7	4.0
CN(C)c1ncnc2sc(-c3ccccc3)cc12	1.0	64.1*	-11.7	-8.1	-22.6	-16.0
COc1ccc(-c2noc(COc3ccccc3OC)n2)cc1OC	0.2	46.7*	7.8	-16.2	4.4	-6.8
O=S(=O)(c1ccccc1)c1ccc(N2CCCCCC2)cc1	8.3	24.1	-23.9	-2.6	-17.3	36.5*
COCCNC(=O)Nc1ccc2nc(-c3cccs3)c(-c3cccs3)nc2c1	8.0	51.3	4.3	32.3	4.5	0.5
CCCNC(=O)C1(C)CCN1C(=O)Cc1ccc(C(C)C)cc1 (stereo not given)	0.8	·	·	-15.1	·	·
O=C(Cc1ccccc1)Nc1nccs1	3.7	26.2	1.9	-1.3	1.1	-3.0
COC(=O)c1cn[nH]c1NC(=S)Nc1ccc(Cl)c(Cl)c1	12.9	20.5	5.4	9.9	11.8	12.9
COC(=O)C1CCN(C(=O)COC(=O)CNS(=O)(=O)c2ccc(SC)c([N+](=O)[O-])c2)CC1	-0.4	48.7	·	-10.7	-23.9	-5.2
CCc1ccc(NC(=O)N2CCC(c3ccccc3)C2)cc1 (stereo not given)	0.1	11.2	-9.7	-11.8	-7.0	-19.0
COc1c(OC(C)=O)ccc(/C=C/c2ccc3ccccc3n2)c1[N+](=O)[O-]	9.3	42.2*	4.8	17.3	1.9	-6.5
C[n+]1ccc(/C=N/Nc2nc(Cl)c(C#N)c(Cl)c2Cl)cc1	3.8	54.2*	5.8	3.7	0.4	-7.1
COc1cc(/C=N\NC(=O)c2ccc(Cn3nc([N+](=O)[O-])c(Cl)c3C)o2)ccc1O	11.7	16.7	15.9	49.5*	-0.9	-0.8
CCc1ccc(CN2CCCC(C(=O)N3CCCCC3)C2)cc1 (stereo not given)	1.4	13.6	-10.5	2.8	4.4	-24.9
Cc1ccc(NC(=O)Nc2ccc3c(c2)N(C)C(=O)CS3)nc1	24.4	1.4	15.1	48.7*	-18.7	1.5
O=C(Nc1cccnc1)Nc1ccc(F)c(Cl)c1	51.2*	7.4	-0.7	5.6	12.0	-1.9
O=c1c2ccccc2sn1-c1nccs1	46.6*	·	-2.7	35.3	·	·
C[C@H](O)[C@@H]1C(=O)N2CCc3c([nH]c4ccccc34)[C@@H]2C[C@@H]1N(C)C(=O)Nc1ccccc1	1.3	·	·	4.5	·	·
c1ccc(CNc2nc(-c3ccccc3)nc3ccccc23)cc1	0.1	28.8	-22.4	0.8	-28.9	-11.4
O=C(Nc1ccccc1)N(Cc1ccccc1)C1=NCCS1	39.6*	11.9	-0.5	5.3	-2.1	-8.1
SMILES	TAAR1 ag	OX1R antag-1	GPR7 antag	TAAR1 antag	OX1R antag-2	CHO parental Ca
Cc1csc(NC(=O)C2CCCO2)n1 (stereo not given)	5.0	6.9	14.3*	-16.8	-10.7	2.2
O=C(CC1CCCC1)N[C@H](C(=O)N1CCC[C@H]1C(=O)NC1CCCC1)C1CCCCC1	-0.7	·	·	-28.6	·	·
CC(CCc1ccccn1)(CCc1ccccn1)C(=O)c1ccccc1	8.3	·	·	53.5*	·	·
CC(=O)N(C)c1ccc(NC(=O)Nc2ccc(Cl)cc2)cc1	44.4*	18.6	·	102.3*	26.9	13.9
COc1cccc(/C=C2\CC(C)Cc3c2nc2ccccc2c3C(=O)O)c1OC (stereo not given)	0.3	75.4*	-2.0	-9.3	-20.1	-6.1
Cc1nc(N2CCN(c3ccccn3)CC2)c2c(C)c(C(=O)N3CCN(c4ccc(F)cc4)CC3)sc2n1	0.4	7.0	-16.2	40.6	-16.9	-19.1
CCc1ccc(S(=O)(=O)/N=C2\C=C(Nc3ccc(C(=O)O)cc3)C(=O)c3ccccc32)cc1	9.1	51.7*	-28.9	24.7	-11.3	-15.5
CCOC(=O)CC(NC(=O)Cn1nnc(-c2ccccc2F)n1)c1ccc(OC)cc1 (stereo not given)	4.5	15.3	3.5	4.3	-32.9	-5.5
Cc1cc(C)c2c(=O)n(CC(=O)N3CCC(Cc4ccccc4)CC3)sc2n1	·	·	-1.4	·	·	·
Nc1ccn([C@@H]2O[C@H](C(=O)N3CCN(C(=O)N4CCCCC4)CC3)[C@@H](O)[C@H]2O)c(=O)n1	1.3	·	·	-6.2	·	·
Cc1ccc(CNC(=O)C2CC(c3ccc(C(F)(F)F)cc3)=NO2)o1 (stereo not given)	1.8	28.5	·	4.8	0.8	62.3*
C[C@H]1COc2cccc(NCCO)c2S(=O)(=O)N1	-0.3	·	·	1.5	·	·
Nc1[nH]c(C(=O)c2ccccc2)c(-c2cccc3ccccc23)c1C(=O)NCc1ccc(F)c(F)c1	1.8	·	·	-19.5	·	·
O=C(NCCSc1c(-c2ccccc2)[nH]c2ccccc12)c1cc2ccccc2oc1=O	0.6	56.0*	-7.1	22.1	-5.8	-10.7
CCCCOC(=O)Cn1c(-c2ccccc2)nc2ccccc2c1=O	1.3	20.2	-8.1	-20.8	-43.8	-20.9
Cc1ccc(C)c(N=Nc2ccc(O)c3ncccc23)c1	3.1	15.0	-17.5	3.2	20.6	37.3*
COc1cccc(C(=O)NCC2CCN(C(=O)C(=O)c3cc4ccccc4o3)CC2)c1	0.1	·	·	-19.3	·	·
COc1ccc(C(=O)NC(Cc2ccccc2)c2ccc3c(c2)OCCCO3)cc1 (stereo not given)	3.5	5.9	3.6	15.5	6.0	-21.2
CC1(C)OC(=O)C2=C(CC(CCc3ccccc3)OC2CCc2ccccc2)O1 (stereo not given)	0.4	·	·	12.2	·	·

Assay outcomes: PubChem BioAssay, The Scripps Research Institute Molecular Screening Center
